Where “and” joins values, the source holds several entries; their conditions need not be identical. Equal entries are not always repeated. Calls of active or inactive are those of the source. The rule behind the calls is not given here.
Legend:
[1] = biological target: T1, Beta-1,4-galactosyltransferase 1 (Homo sapiens) (UniProt P15291); test: Inhibition of human recombinant soluble His-tagged beta4-GalT1 expressed in Escherichia coli BL21 using GlcNAcbeta-Bn as substrate at 0.5 mM after 1 hr relative to control
T1 sequence (whole entry): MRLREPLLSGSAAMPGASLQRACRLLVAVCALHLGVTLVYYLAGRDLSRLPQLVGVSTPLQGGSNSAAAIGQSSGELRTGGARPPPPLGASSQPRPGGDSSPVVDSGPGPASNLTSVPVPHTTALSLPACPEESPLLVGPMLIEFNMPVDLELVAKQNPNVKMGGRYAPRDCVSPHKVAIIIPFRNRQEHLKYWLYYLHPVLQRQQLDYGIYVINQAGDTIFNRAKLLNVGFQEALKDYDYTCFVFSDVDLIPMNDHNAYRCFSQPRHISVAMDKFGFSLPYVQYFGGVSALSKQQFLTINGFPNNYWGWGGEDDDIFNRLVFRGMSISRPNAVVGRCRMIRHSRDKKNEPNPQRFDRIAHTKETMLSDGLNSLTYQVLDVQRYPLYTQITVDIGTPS
Procedure, shortened: (§1)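 Single point at 0.5 mM bis-imidazolium salt, 10% ethanol. Acceptor 0.5 mM GlcNAcβ-Bn, donor 0.5 mM UDP-Gal. […] Enzyme: 0.34 µg His-tagged human β4-GalT1 from BL21, or bovine milk β4-GalT1. Mean ± SD of replicates.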

[2] = biological target: T2, Beta-1,3-galactosyltransferase 5 (Homo sapiens) (UniProt Q9Y2C3); test: Inhibition of human recombinant soluble His-tagged beta3-GalT5 expressed in insect cells using GlcNAcbeta-Bn as substrate at 0.5 mM after 1 hr relative to control
T2 sequence (whole entry): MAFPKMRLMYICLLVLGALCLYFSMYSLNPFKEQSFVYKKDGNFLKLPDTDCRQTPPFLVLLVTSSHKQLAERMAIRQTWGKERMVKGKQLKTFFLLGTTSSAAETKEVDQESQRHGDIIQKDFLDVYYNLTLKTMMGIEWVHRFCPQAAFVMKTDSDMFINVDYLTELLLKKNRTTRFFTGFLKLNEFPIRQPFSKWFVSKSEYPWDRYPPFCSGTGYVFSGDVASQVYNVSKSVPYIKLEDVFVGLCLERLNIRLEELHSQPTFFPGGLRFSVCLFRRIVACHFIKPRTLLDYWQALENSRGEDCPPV
Procedure, shortened: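 Soluble His-tagged human β3-GalT5 expressed in insect cells and purified, 0.37 µg. Acceptor 0.5 mM GlcNAcβ-Bn, donor 0.5 mM UDP-Gal, inhibitor 0.5 mM bis-imidazolium salt in 10% ethanol. 1 h at 37 °C. Product isolated on AG1-X8 resin and counted by scintillation. % inhibition versus no-inhibitor control; blanks lacked acceptor. Mean ± SD of replicates.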

[3] = biological target: T3, Beta-1,4-galactosyltransferase 1 (Bos taurus, UniProt P08037); test: Inhibition of bovine milk beta4-GalT1 using GlcNAcbeta-Bn as substrate after 1 hr relative to control
T3 sequence (P08037 whole entry): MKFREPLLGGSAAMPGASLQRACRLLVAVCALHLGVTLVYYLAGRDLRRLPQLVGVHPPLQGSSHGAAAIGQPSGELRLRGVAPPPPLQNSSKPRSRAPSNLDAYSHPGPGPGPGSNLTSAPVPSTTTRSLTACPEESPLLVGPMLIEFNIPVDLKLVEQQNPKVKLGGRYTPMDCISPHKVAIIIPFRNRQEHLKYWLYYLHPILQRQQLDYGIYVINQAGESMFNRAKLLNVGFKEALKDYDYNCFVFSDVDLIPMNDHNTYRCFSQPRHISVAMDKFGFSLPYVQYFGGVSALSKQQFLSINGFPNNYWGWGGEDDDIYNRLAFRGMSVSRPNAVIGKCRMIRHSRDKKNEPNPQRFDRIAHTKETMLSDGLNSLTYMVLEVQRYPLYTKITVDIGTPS
Procedure, shortened: (§2)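 Dose-response series of bis-imidazolium salt in 10% ethanol, 0.5 mM GlcNAcβ-Bn acceptor, 0.5 mM UDP-Gal donor. 1 h at 37 °C. Product isolated on AG1-X8 anion-exchange resin (chloride form) with water elution, then scintillation counting. Controls lacked acceptor or inhibitor. IC50 fitted from inhibition curves. Enzyme source: bovine milk β4-GalT1 or bacterially expressed, purified human β4-GalT1.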

[4] = biological target: T4, Beta-1,4-galactosyltransferase 1 (Homo sapiens, UniProt P15291); test: Inhibition of human recombinant soluble His-tagged beta4-GalT1 expressed in Escherichia coli BL21 using GlcNAcbeta-Bn as substrate after 1 hr relative to control; procedure, shortened: as §2
T4 sequence (P15291 whole entry): T1 sequence (whole entry)

[5] = biological target: Beta-1,3-galactosyltransferase 5 (Homo sapiens) (UniProt Q9Y2C3); test: Inhibition of human recombinant soluble His-tagged beta3-GalT5 expressed in insect cells using GlcNAcbeta-Bn as substrate after 1 hr
[6] = biological target: T5, Beta-1,3-galactosyl-O-glycosyl-glycoprotein beta-1,6-N-acetylglucosaminyltransferase (Homo sapiens) (UniProt Q02742); test: Inhibition of human C2GnT1 using Galbeta3GalNAcalpha-Bn as substrate at 0.5 mM after 1 hr in presence of phosphatidylcholine
T5 sequence (whole entry): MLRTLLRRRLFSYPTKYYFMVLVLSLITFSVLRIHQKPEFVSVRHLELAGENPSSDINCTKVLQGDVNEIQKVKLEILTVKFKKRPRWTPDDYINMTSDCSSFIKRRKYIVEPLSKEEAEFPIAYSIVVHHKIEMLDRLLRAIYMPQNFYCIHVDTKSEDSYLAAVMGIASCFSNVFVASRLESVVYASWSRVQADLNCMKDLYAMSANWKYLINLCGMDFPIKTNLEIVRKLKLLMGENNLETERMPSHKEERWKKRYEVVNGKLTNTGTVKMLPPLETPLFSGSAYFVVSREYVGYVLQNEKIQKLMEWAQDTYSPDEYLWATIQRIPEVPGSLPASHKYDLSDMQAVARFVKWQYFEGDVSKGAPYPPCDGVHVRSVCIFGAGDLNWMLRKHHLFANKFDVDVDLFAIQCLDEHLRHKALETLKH

[7] = biological target: Beta-1,3-galactosyltransferase 5 (Homo sapiens) (UniProt Q9Y2C3); test: Inhibition of human recombinant soluble His-tagged beta3-GalT5 expressed in insect cells using GlcNAcbeta-Bn as substrate at 0.5 mM after 1 hr in presence of phosphatidylcholine
[8] = biological target: T6, Acetylgalactosaminyl-O-glycosyl-glycoprotein beta-1,3-N-acetylglucosaminyltransferase (Homo sapiens) (UniProt Q6ZMB0); test: Inhibition of human B3GnT6 using GalNAcalpha-Bn as substrate at 0.5 mM after 1 hr in presence of phosphatidylcholine
T6 sequence (whole entry): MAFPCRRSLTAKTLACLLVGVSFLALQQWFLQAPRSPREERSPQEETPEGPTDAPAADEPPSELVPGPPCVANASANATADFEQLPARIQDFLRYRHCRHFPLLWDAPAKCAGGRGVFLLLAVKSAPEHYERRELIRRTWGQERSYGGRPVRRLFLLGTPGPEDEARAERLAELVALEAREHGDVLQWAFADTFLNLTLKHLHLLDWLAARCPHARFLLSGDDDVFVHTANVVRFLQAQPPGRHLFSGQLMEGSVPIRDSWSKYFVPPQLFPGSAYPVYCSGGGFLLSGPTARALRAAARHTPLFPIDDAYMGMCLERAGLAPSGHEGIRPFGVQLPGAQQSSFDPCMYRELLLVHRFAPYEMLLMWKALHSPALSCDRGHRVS

[9] = Inhibition of human GNT1 using Man3-octyl as substrate at 0.5 mM after 1 hr in presence of phosphatidylcholine
[10] = biological target: Glycoprotein-N-acetylgalactosamine 3-beta-galactosyltransferase 1 (Homo sapiens) (UniProt Q9NS00); test: Inhibition of human C1GalT Gal-transferase using GalNAcalpha-Bn as substrate at 0.5 mM after 1 hr in presence of phosphatidylcholine
Glycoprotein-N-acetylgalactosamine 3-beta-galactosyltransferase 1 (Homo sapiens), sequence (Q9NS00 whole entry): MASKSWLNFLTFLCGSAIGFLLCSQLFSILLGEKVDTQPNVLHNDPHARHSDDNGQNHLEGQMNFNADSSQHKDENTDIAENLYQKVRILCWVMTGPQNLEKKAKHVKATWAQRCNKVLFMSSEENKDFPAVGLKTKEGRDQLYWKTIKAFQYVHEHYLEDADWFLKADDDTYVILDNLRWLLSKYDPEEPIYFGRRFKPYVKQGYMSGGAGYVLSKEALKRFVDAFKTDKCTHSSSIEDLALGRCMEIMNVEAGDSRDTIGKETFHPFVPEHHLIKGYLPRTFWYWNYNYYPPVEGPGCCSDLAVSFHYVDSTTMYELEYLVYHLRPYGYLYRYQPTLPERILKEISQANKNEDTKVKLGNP

[11] = biological target: T7, Alpha-1,6-mannosyl-glycoprotein 2-beta-N-acetylglucosaminyltransferase (Homo sapiens) (UniProt Q10469); test: Inhibition of human GNT2 […] using GnMan3-octyl as substrate at 0.5 mM after 1 hr in presence of phosphatidylcholine
T7 sequence (whole entry): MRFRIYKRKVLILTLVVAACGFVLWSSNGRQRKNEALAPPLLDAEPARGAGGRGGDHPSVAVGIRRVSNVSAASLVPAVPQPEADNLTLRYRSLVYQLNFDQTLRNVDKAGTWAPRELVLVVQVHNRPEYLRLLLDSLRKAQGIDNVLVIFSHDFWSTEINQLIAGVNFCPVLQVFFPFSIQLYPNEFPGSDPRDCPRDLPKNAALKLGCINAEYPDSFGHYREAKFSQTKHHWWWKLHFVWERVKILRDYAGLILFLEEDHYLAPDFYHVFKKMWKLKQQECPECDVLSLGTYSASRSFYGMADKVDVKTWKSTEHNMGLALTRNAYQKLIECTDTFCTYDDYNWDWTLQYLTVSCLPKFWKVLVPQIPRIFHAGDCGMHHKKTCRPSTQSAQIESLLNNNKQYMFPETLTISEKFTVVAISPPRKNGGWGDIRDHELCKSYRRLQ

Homo sapiens [12] = species on record: Homo sapiens; test: Inhibition of human C2GnT2 using Galbeta3GalNAcalpha-Bn as substrate at 0.5 mM after 1 hr in presence of phosphatidylcholine
[13] = biological target: Beta-1,3-galactosyltransferase 5 (Homo sapiens) (UniProt Q9Y2C3); test: Inhibition of human recombinant soluble His-tagged beta3-GalT5 expressed in insect cells using GlcNAcbeta-Bn as substrate at 0.5 mM after 1 hr in presence of triton X-100
Homo sapiens [14] = species on record: Homo sapiens; test: Inhibition of human C2GnT2 using GlcNAcbeta3GalNAcalpha-pnp as substrate at 0.5 mM after 1 hr in presence of phosphatidylcholine
[15] = biological target: T8, Beta-1,4-galactosyltransferase 1 (Bos taurus) (UniProt P08037); test: Inhibition of bovine milk beta4-GalT1 using GlcNAcbeta-Bn as substrate at 0.5 mM after 1 hr relative to control; procedure, shortened: as §1
T8 sequence (whole entry): T3 sequence (P08037 whole entry)

Bos taurus = species on record: Bos taurus; test: Inhibition of bovine polypeptide GalNAcT1 using AQPTPPP as substrate at 0.5 mM after 1 hr relative to control

Structure (SMILES)	inhibition [1]	inhibition [2]	further results
C[n+]1ccn(CCCCCCCCCCCCCn2cc[n+](C)c2)c1	< 1%	< 1%	–
C[n+]1ccn(CCCCCCCCCCCCCCCCCCn2cc[n+](C)c2)c1	< 1%	< 5%	–
C[n+]1ccn(CCCCCCCCCCn2cc[n+](C)c2)c1	< 1%	< 1%	–
c1cn(CCCCCCCCCCCCCCCCCCCCn2ccnc2)cn1	< 1%	< 1%	–
c1cn(CCCCCCCCCCCCCCCCn2ccnc2)cn1	< 1%	< 1%	–
C[n+]1ccn(CCCCCCCCCCCCCCCCn2cc[n+](C)c2)c1	< 1%	< 1%	–
C[n+]1ccn(CCCCCCCCCCCCCCCCCCCCn2cc[n+](C)c2)c1 [listing 1 of 3 here]	–	–	IC50 [3]: 730 µM; IC50 [4]: 1960 µM; IC50 [5]: 440 µM
C[n+]1ccn(CCCCCCCCn2cc[n+](C)c2)c1	< 1%	< 1%	–
C[n+]1ccn(CCCCCCCCCCCCCCCCCCCCn2cc[n+](C)c2)c1 [listing 2 of 3 here]	40.7% and 54%	79.2% and 84%	inhibition [6]: 100%; inhibition [7]: inactive; inhibition [8]: 80% and 94.4%; inhibition [9]: < 1%; inhibition [10]: < 1%; inhibition [11]: < 1%; inhibition (Homo sapiens [12]): < 1%; inhibition [13]: inactive; inhibition (Homo sapiens [14]): < 1%; inhibition [15]: 40.7% and 54%; inhibition (Bos taurus): 96.8% and 91%
C[n+]1ccn(CCCCCCCCCCCCCCCCCCCCCCn2cc[n+](C)c2)c1	78%	95%	inhibition [6]: 100%; inhibition [8]: 78%; inhibition [10]: < 1%; inhibition [11]: < 1%; inhibition (Homo sapiens [12]): < 1%; IC50 [5]: 400 µM; inhibition (Homo sapiens [14]): < 1%; inhibition [15]: 78%; inhibition (Bos taurus): 100%
C[n+]1ccn(CCCCCCn2cc[n+](C)c2)c1	< 1%	< 1%	–
C[n+]1ccn(CCCCCCCCCCCCCCCCCCCCn2cc[n+](C)c2)c1 [listing 3 of 3 here]	–	–	IC50 [5]: 420 µM
C[n+]1ccn(CCCCCCCCCCCCCCn2cc[n+](C)c2)c1	< 1%	< 1%	–
C[n+]1ccn(CCCCn2cc[n+](C)c2)c1	< 1%	< 1%	–
C[n+]1ccn(CCCCCCCCCCCn2cc[n+](C)c2)c1	< 1%	< 1%	–
C[n+]1ccn(CCCCCCCCCCCCCCCn2cc[n+](C)c2)c1	< 1%	< 1%	–
c1cn(CCCCCCCCCCCCCCCCCCn2ccnc2)cn1	< 1%	< 1%	–
C[n+]1ccn(CCCCCCCCCCCCn2cc[n+](C)c2)c1	< 1%	< 1%	–

Further lines, with some results ahead:

inhibition [1]	inhibition [2]	Structure (SMILES)	further results
< 1%	< 1%	c1cn(CCCCCCCCCCCCCn2ccnc2)cn1	–
< 1%	< 1%	c1cn(CCCCCCCCCCCCn2ccnc2)cn1	–
< 1%	< 1%	c1cn(CCCCCCCCCCn2ccnc2)cn1	–
< 1%	< 1%	c1cn(CCCCCCCCCCCCCCn2ccnc2)cn1	–
< 1%	< 1%	c1cn(CCCCCCCCCCCCCCCn2ccnc2)cn1	–
< 1%	< 1%	c1cn(CCCCCCCCn2ccnc2)cn1	–
< 1%	< 1%	c1cn(CCCCn2ccnc2)cn1	–
< 1%	< 1%	c1cn(CCCCCCn2ccnc2)cn1	–
< 1%	< 1%	c1cn(CCCCCCCCCCCn2ccnc2)cn1	–

From ChEMBL document CHEMBL2321737, “Selective inhibition of glycosyltransferases by bivalent imidazolium salts” (Bioorg Med Chem, 2013)
